# SR-BI DiI-HDL act – activators of SR-BI mediated HDL lipid uptake | 320,000 compounds, 0.096% hits | CHO ldlA[mSR-BI] cells, DiI-HDL uptake fluorescence, 3 h; 100 = double the neutral-control signal | activation, % at 12.5 µM;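 active = mean replicate activation of at least 60% and every replicate at or above 60%; inconclusive = mean or all-replicate condition met, but not both; inactive = mean below 60% and not all replicates reaching 60%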;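 note: 0% = median plate neutral-control signal and 100% = twice that signal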
#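 Test system: SR-BI-overexpressing, LDLR-lacking CHO cells; Medium: Ham's F12 with 0.5% BSA, HEPES 25 mM, pH 7.4; Schedule: 3 h, 37 °C; Technique: bottom-read fluorescence, 550/595 nm.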
# MIN6 prolif – induces beta-cell replication in MIN6 cells; MIN6 cells proliferation, ATPlite luminescence, 48 h; cells starved in 0.2% serum; 100% = growth in 10% serum; proliferation, % at 10 µM; 330,000 compounds, 0.29% hits; AID 2380;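 active = compounds whose signal lies at least 3.5 SD above the mean of all wells on their plate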;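 note: 0% = DMSO-treated cells in low-serum medium and 100% = 10% serum control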
# m5-HT2A agonist – mouse HTR2A agonism via beta-arrestin recruitment; P35363; CHO-K1 mHTR2A beta-arrestin complementation, luminescence; percent of 30 µM serotonin response; activation, % at 7.6 µM; 360,000 compounds, 0.66% hits;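 active = activation above a run cutoff, the mean activation of all tested compounds plus 3 SD, cut at about 14% in these data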;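 note: 0% = plate median of compound wells and 100% = 30 µM serotonin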
# SR-BI HDL uptake – mouse SR-BI HDL lipid transfer inhibition; Q61009; ldlA[mSR-BI] CHO cells, DiI-HDL uptake fluorescence, 3 h; inhibition, % at 12.5 µM; 320,000 compounds, 0.96% hits; AID 488896;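 active = mean replicate inhibition of at least 70% and a set share of replicates each scoring 70 or more; inconclusive = meets just one of the two criteria; inactive = fails both criteria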;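 note: 0% = median of neutral control wells and 100% = median of positive control wells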
# Target sequence (Q61009 whole entry, looked up): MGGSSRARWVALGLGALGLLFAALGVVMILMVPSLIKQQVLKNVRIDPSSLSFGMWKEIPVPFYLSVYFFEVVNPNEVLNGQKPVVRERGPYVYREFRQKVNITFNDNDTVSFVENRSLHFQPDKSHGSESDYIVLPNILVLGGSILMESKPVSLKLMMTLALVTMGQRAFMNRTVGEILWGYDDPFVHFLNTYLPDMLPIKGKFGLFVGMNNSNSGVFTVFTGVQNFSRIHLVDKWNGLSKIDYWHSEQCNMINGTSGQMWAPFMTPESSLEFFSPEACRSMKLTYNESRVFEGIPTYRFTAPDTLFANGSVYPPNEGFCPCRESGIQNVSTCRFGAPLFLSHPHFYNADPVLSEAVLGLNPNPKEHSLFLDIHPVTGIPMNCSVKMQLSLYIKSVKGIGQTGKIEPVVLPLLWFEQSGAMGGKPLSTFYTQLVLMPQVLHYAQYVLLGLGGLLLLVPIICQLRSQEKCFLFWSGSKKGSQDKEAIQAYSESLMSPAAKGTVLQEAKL
# Insulin prom up – MIN6 insulin promoter up-regulation | MIN6 insulin promoter-GFP reporter, high-content imaging; stronger effect = higher value | z-score at 5 µM | 190,000 compounds, 0.3% hits | AID 1625;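 active = z-score above 3 at 5 µM with at least 500 cells counted in the well; inconclusive = wells under 500 cells, flagged as cytotoxic or low count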
# Calb FLC – C. albicans growth modulation with fluconazole; C. albicans CaCi-2 + fluconazole, Alamar Blue growth, 48 h; growth inhibition, % (test concentration not listed); 300,000 compounds, 0.57% hits; AID 1979;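 active = growth inhibition above about 58% in most replicates, limit read from the data, passing the limit was not always enough; inconclusive = exactly half the replicates above a set limit; inactive = most replicates below a set limit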;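 note: all wells also contain fluconazole at 8 µg/ml as a sub-toxic cotreatment; 0% = median of DMSO wells and 100% = median of geldanamycin control wells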
# OPRM1 ag – activates human mu opioid receptor in HTR2A counterscreen; U2OS OPRM1 beta-arrestin PathHunter, luminescence; DMSO 0%, DAMGO 9.3 µM 100%; shares compounds with m5-HT2A agonist; 2,300 compounds, 5.3% hits; activation, % at 9.3 µM;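 active = mean activation above the mean of DMSO-only wells plus 3 SD, cut at about 0.5% in these data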
# m5-HT2A ag conf – confirmation of mouse HTR2A serotonin receptor agonists | shares compounds with m5-HT2A agonist | CHO-K1 PathHunter beta-arrestin recruitment, luminescence; DMSO 0%, 30 µM serotonin 100% | activation, % at 7.6 µM | 2,300 compounds, 19% hits | AID 624381;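 active = mean activation across triplicates above the hit threshold derived in the original primary screen, cut at about 15% in these data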
# The depositor's hits bear a star; ? = inconclusive; . = no result shown. A selection: hits, their analogues and other compounds. The true share with any hit is near 2.4%.
SMILES,SR-BI DiI-HDL act,MIN6 prolif,m5-HT2A agonist,SR-BI HDL uptake,Insulin prom up,Calb FLC,OPRM1 ag,m5-HT2A ag conf
CCCCCOC(=O)CSc1n[nH]c(=O)[nH]c1=O,14.2,2.6,0.7,-14.2,-1.38,14.0,.,.
O=S(=O)(c1ccc(Cl)cc1)N1CCCc2ccccc21,-14.8,-2.0,3.6,14.8,.,3.4,.,.
O=C(Cc1cccc(NC(=O)C2CCCN(C(=O)C3CCC3)C2)c1)Nc1cccc(C(=O)N2CCCC2)c1 (stereo not given),-55.5,0.2,-3.7,55.5,.,.,.,.
Cc1cccc(C(=O)OCC(=O)c2c(N)n(CC(C)C)c(=O)n(C)c2=O)c1[N+](=O)[O-],-24.3,-2.5,16.9*,24.3,.,-4.7,-0.1,-0.6
O=C(O)/C=C\C(=O)Nc1ccc(N2CCN(c3ccc(Cl)cc3)CC2)cc1,-9.1,0.6,7.1,9.1,.,-39.5,.,.
O=C(C1CCC(CNc2c(N3CCCCC3)c(=O)c2=O)CC1)N1CCCCC1 (stereo not given),-2.2,-1.9,18.7*,2.2,-0.14,-0.1,0.0,2.8
CCC(c1nnnn1C(C)(C)C)N1CCN(C/C=C/c2ccccc2)CC1 (stereo not given),.,.,15.3*,.,.,.,0.2,38.5*
CCOC(=O)CC(=O)CSCC(=O)Nc1ccc(C)cc1,4.2,0.5,15.6*,-4.2,-0.14,17.5,-0.3,0.9
Cc1cc(=O)[nH]c(SCC(=O)O)c1C#N,.,-4.9,-3.5,-11.5,0.1,8.8,.,.
C[C@H]1CN([C@@H](C)CO)C(=O)c2cc(Br)cnc2O[C@H]1CN(C)C(=O)C1CC1,.,.,-1.4,.,.,.,.,.
Cc1ccc(Nc2nc(N)nc(CN3CCN(c4ccccc4)CC3)n2)cc1Cl,-2.6,-5.6,14.8*,2.6,-0.53,31.3,0.3,69.7*
Cc1csc2c(N3CCN(C(=O)Nc4ccc(OC(F)(F)F)cc4)CC3)ncnc12,-8.8,-3.8,14.4*,8.8,0.02,-10.6,-0.5,0.8
O=C(O)c1ccc(/C=N/Nc2ccc(C(F)(F)F)cn2)cc1,15.8,.,17.8*,-15.8,-0.43,-6.3,-0.6,-2.4
O=C1/C(=C/c2ccccc2F)SC(=S)N1CC(=O)N1CCCCC1c1cccnc1 (stereo not given),-17.5,-6.8,4.5,17.5,.,-14.4,.,.
Cc1ccc([C@@H]2C[C@H]3[C@@H](CN2S(=O)(=O)c2ccc(Cl)cc2)C(=O)C[C@@H](c2ccccc2F)N3S(=O)(=O)c2ccc(C)cc2)cc1,.,.,8.4,.,.,.,.,.
COc1ccc(-n2nnnc2C(CCc2ccccc2)N2CCN(C/C=C/c3ccccc3)CC2)cc1 (stereo not given),.,.,-1.8,.,.,.,.,.
O=C(COC(=O)c1cc(S(=O)(=O)N2CCCCC2)ccc1N1CCOCC1)c1ccc(F)cc1,10.4,4.7,-7.1,-10.4,.,-11.1,.,.
Brc1ccc(-c2cn3nc4c(nc3n2)CCCC4)cc1,-1.9,-3.4,4.9,1.9,.,-1.8,.,.
CC(C)(C)Cc1c(-c2ccccc2)nc2ccc(Cl)cn12,.,.,3.6,.,.,.,.,.
C[C@@H]1CN([C@@H](C)CO)C(=O)Cc2cc(NS(=O)(=O)c3ccccc3)ccc2O[C@H]1CN(C)Cc1ccncc1,16.9,-3.0,0.1,-16.9,.,.,.,.
CCOC(=O)CC1C(=O)NCCN1C(=S)NC(=O)c1ccccc1OC (stereo not given),23.9,1.2,15.6*,-23.9,.,2.9,-0.8,-3.2
COCCN(C(=O)COC(=O)CC1CCCCC1)c1c(N)n(Cc2ccccc2)c(=O)[nH]c1=O,0.0,3.2,-1.4,0.0,.,0.7,.,.
CC(C)c1cc(C(=O)Nc2cc(Br)ccc2O)no1,-0.4,1.6,16.8*,0.4,-1.21,-15.8,0.7*,1.9
CCCCNC(=O)C(NC(=O)c1ccc(-c2ccccc2)cc1)C(=O)c1ccccc1 (stereo not given),.,.,-4.7,.,.,.,.,.
N#CC1(NC(=O)CSc2ccccn2)CCCCC1,3.6,0.4,14.6*,-3.6,.,-2.9,-0.6,-3.5
SMILES,SR-BI DiI-HDL act,MIN6 prolif,m5-HT2A agonist,SR-BI HDL uptake,Insulin prom up,Calb FLC,OPRM1 ag,m5-HT2A ag conf
CCOC(=O)C1(C)CCCN1C(=O)c1ccccc1OC (stereo not given),.,.,15.0*,.,.,.,-0.5,-3.5
CCOc1ccc(NC(=O)COC(=O)C2C3CC4OC(=O)C2C4C3)cc1 (stereo not given),-1.3,-2.4,7.0,1.3,.,1.1,.,.
Cc1cc(C)n(CCN(C)C(=O)C2CCC(=O)N(CCc3cccc(F)c3)C2)n1 (stereo not given),-6.9,-1.8,15.0*,6.9,.,2.4,-0.4,-3.5
CN(C(=O)c1cccc(NC(=O)Cc2ccc(NC(=O)C3CCN(C(=O)C4CCC4)CC3)cc2)c1)C1CCCCC1,-55.3,.,8.8,55.3,.,.,.,.
COc1ccc(NC(=O)Nc2ccc3c(c2)C(=O)N([C@H](C)CO)C[C@H](C)[C@@H](CN(C)S(=O)(=O)c2ccc(F)cc2)O3)cc1,-6.6,0.1,18.3*,6.6,.,.,-0.7,-3.4
CC(C)(C)SC(=O)C[C@@H]1NS(=O)(=O)OC2CCCCC21 (stereo not given in full),34.2,-3.2,-1.9,-34.2,.,-6.9,.,.
C=CCn1c(=O)/c(=C/c2ccsc2)s/c1=C(\C#N)C(=O)NCCN1CCOCC1,-35.9,.,-3.5,35.9,.,.,.,.
CN(C)S(=O)(=O)c1ccc(C(=O)Nc2nnc(-c3ccco3)o2)cc1,4.4,-0.1,5.5,-4.4,-0.24,28.4,.,.
O=C(O)CSc1c(-c2cccs2)[nH]c2ccccc12,20.8,0.8,16.4*,-20.8,0.1,-2.8,0.1,7.6
O=C(c1cc([N+](=O)[O-])ccc1Cl)N1CCc2ccccc21,-15.2,-1.4,-2.8,15.2,.,-15.2,.,.
CCOc1ccc(-n2cnnn2)cc1S(=O)(=O)NC1CC1,11.5,-1.8,3.0,-11.5,-0.21,-15.1,.,.
COc1ccc(-n2nc([N+](=O)[O-])c(=NCCCN3CCCC3=O)n2O)cc1,.,-0.1,1.9,.,-0.45,0.5,.,.
CCC(c1nnnn1-c1ccc(OC)cc1)N1CCN(C/C=C/c2ccccc2)CC1 (stereo not given),.,.,14.5*,.,.,.,-0.5,24.4*
CCOC(=O)CSc1ccc(S(=O)(=O)N(CC)CC)cc1[N+](=O)[O-],-10.7,1.1,17.0*,10.7,-0.48,24.3,-0.5,-3.5
O=C(CC1(O)C(=O)Nc2ccccc21)c1ccccc1O (stereo not given),5.4,1.6,20.7*,-5.4,0.4,-2.9,-1.3,-3.0
COc1ccccc1CNCC(O)(c1ccc(Cl)cc1)c1ccc(Cl)cc1,-1.0,-6.1,21.9*,1.0,0.18,-15.6,-0.2,7.9
O=S(=O)(NCCSc1ccccc1)c1cccs1,-6.9,-0.7,15.0*,6.9,-1.16,-16.3,-0.8,-5.3

# High-throughput results (PubChem)
